Assay outcomes from PubChem.
PTK2B oligo ant: blocks oligomerization of human Pyk2 in cells; Q293 cells, Pyk2 FERM NanoBiT luminescence; stronger effect = lower value; z-score (the deposit names both 25 µM and 10 µM); 99,000 tested, 0.83% active;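 active = Z-score of -3 or lower, scaled per plate to the spread of control and sample wells; inactive = z-score above -3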;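 also: negative z-score means lost luminescence so less FERM oligomerization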
Phagocytosis inh: macrophage phagocytosis inhibition | 110,000 tested, 0.07% active | AID 1029 | J774A.1 macrophage IgG-bead phagocytosis, imaging | inhibition, % at 5 µM;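 active = inhibition above the mean of the plate negative controls plus 5 SD, cut at about 13% in these data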;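 also: phagocytic index as fraction of beads internalized from green versus red external bead signal; plate controls were DMSO negative control for no effect and cytochalasin-D positive control for full effect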
Cav3 T inh: inhibitors of human Cav3.2 T-type calcium channel | Cav3.2-expressing cells, Fluo-4 calcium fluorescence FDSS; stronger effect = lower value | B-score at 10 µM | 100,000 tested, 4% active | AID 449739;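 active = single-dose well whose peak fluorescence ratio is a statistical outlier from its plate by either plate-standardised score or position-corrected B-score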
hDAT+cocaine: changed human dopamine transporter uptake under cocaine IC80 | Q01959 | LLC-PK1 hDAT cells, [14C]-dopamine uptake with cocaine IC80; actives deviate in either direction | B-score at 10 µM | 110,000 tested, 1.3% active | AID 449768;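 active = Z score or B-score, a plate-position-corrected score, falls beyond the plate's 99.7% confidence bounds, in either direction; inactive = both scores lie inside the 99.7% bounds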;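 also: scored against the spread of the other compound wells on the same plate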
Target sequence (Q01959 whole entry, looked up): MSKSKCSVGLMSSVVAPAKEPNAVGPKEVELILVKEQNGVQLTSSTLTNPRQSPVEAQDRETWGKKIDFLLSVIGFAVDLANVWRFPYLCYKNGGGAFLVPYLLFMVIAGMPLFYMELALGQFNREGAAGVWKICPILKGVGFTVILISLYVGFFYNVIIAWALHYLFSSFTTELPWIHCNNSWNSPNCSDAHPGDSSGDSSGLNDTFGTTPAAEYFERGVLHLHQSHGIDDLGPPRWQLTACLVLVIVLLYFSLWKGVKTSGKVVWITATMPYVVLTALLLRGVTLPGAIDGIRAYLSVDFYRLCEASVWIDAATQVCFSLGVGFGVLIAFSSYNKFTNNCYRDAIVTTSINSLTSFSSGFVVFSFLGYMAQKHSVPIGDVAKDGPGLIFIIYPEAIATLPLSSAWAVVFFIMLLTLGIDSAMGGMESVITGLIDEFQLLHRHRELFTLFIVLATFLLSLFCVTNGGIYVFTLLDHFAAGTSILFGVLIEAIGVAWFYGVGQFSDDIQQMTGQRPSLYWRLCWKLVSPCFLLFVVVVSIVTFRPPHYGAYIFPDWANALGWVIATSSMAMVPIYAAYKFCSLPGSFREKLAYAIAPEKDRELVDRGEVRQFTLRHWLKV
Measles CPE: protection of cells from measles virus; Measles virus-infected cells, CPE protection, absorbance; protection (pct of control), % at 4 µM; 140,000 tested, 1.5% active; in the data active = protection mostly above about 24%, no sharp cut-off; inactive = mostly below about 26%
Rev-RRE block: inhibitors of HIV-1 Rev-RRE RNA interaction. inhibition, % at 8 µM. 97,000 tested, 0.79% active. Rev peptide-RRE RNA binding, FRET;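 active = inhibition above the screen-wide mean plus 3 SD, cut at about 35% in these data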;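 also: 0% = median DMSO wells and 100% = median Neomycin B control wells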
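Test system – labelled RRE RNA duplex and labelled Rev peptide · Signal – fluorescein-to-Cy5 FRET, 480 nm excitation · Evaluation – % inhibition of FRET ratio versus controls · Benchmarks – DMSO low control, neomycin B high control · Incubation – 5 min RNA-compound premix plus 15 min binding step, 25 °C · Medium – HEPES pH 7.5 salt buffer with EDTA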
The depositor's hits bear a star; . = no result given. Only some compounds are listed: those with a hit (about 5.9% of all), similar ones and a draw of the others.

SMILES	PTK2B oligo ant	Phagocytosis inh	Cav3 T inh	hDAT+cocaine	Measles CPE	Rev-RRE block
CCN1CC2([N+](=O)[O-])C=CC(=O)C([N+](=O)[O-])(C1)C2CC(=O)c1ccccc1 (configuration not stated)	1.2	.	0.068	-1.1	27*	3
CCCCC(=O)Nc1ccc(NC(=O)c2ccccc2[N+](=O)[O-])cc1OC	.	0	.	.	6	.
COc1ccc(S(=O)(=O)Nc2ccccc2C(=O)NCc2ccco2)cc1Br	-0.2	1	-3.8*	-0.0011	2	4
Cc1cc(C(=O)NCCCN2CCN(c3cc(Cl)ccc3C)CC2)n(-c2ccccc2)n1	.	-1	-4.7*	-0.3	20	10
CCNC(=O)COc1cccc(C(=O)NCc2ccccc2)c1	.	-4	.	.	3	.
Cc1ccc(-n2c(C)cc(/C=N/NC(=O)CN(c3ccc(C)cc3C)S(C)(=O)=O)c2C)cc1	0.63	-1	-8.4*	0.012	16	2
Cc1cc(Nc2ncc(Cl)cc2Cl)n(-c2ccccc2)n1	.	-8	.	.	8	.
CCCCN(C)C(=O)CSc1nc(NCc2ccc(OC)cc2)c2ccccc2n1	0.2	-3	-1.5	2.5*	26	14
Cc1ccc(SCCNC(=O)/C=C/c2ccc(Cl)cc2)cc1	.	-7	.	.	6	.
CC(=O)C1=C(C)NC(SCC(N)=O)=C(C#N)C1c1sccc1C (configuration not stated)	-0.28	.	0.56	6.9*	2	2
CCCNC(=O)Cn1c(=O)/c(=C\c2ccc(-c3ccc([N+](=O)[O-])cc3)o2)s/c1=C\C(=O)C(C)(C)C	.	-9	.	.	6	.
CCCCCCSc1nnc(-c2cnn(-c3ccccc3)c2-n2cccc2)n1C	-1.6	-2	-8.9*	0.95	1	-6
CCCCC(=O)Nc1nc(C)c(-c2csc(Nc3ccccc3OC)n2)s1	.	-2	-0.15	2.8*	12	-2
COc1ccc(-c2noc(CSc3nnc(Cc4ccccc4)n3-c3ccc(Cl)cc3)n2)cc1	-0.34	2	-4.4	1.6	37	2
COc1ccc(NC(=S)NC(NC(=O)c2cccc(Cl)c2)C(Cl)(Cl)Cl)c([N+](=O)[O-])c1 (configuration not stated)	-1.1	.	-4.9*	0.24	7	10
Cc1cc(C=C(C#N)C#N)c(C)n1-c1ccccc1	1.1	0	-0.0068	-0.42	51*	4
CSc1cccc(NC(=O)CN(c2cc(C)ccc2C)S(C)(=O)=O)c1	-1.1	-1	-5.8*	1.1	15	10
COc1ccc(C(=O)Nc2ccc(S(=O)(=O)Nc3nccc(C)n3)cc2)cc1OC	1.1	2	0.22	0.016	10	-10
Cc1ccc(C2C(C#N)=C(N)SC(N)=C2C#N)cc1	0.9	-1	.	.	21	59*
CC(=O)Nc1sc2c(c1C(c1ccc(Cl)cc1)N1CCOCC1)CCCC2 (configuration not stated)	-2	-1	.	0.61	0	-7
CCN(CC)S(=O)(=O)c1cccc(C(=O)NC(Cc2c[nH]c3ccccc23)c2nnc3n2CCC3)c1 (configuration not stated)	.	-4	.	.	10	.
Cc1cccc(N2CCN(C(=O)C3CCN(S(=O)(=O)c4cccc5nsnc45)CC3)CC2C)c1 (configuration not stated)	0.06	0	-3.4*	-0.97	18	8
COc1ccc(C(=O)N(Cc2ccco2)Cc2cccs2)c(O)c1	-0.41	-2	-4.8*	0.15	3	0
Cc1ccc(/C=C2/C(=O)N=C(N)N2C)s1	.	1	.	.	5	.
O=C(CCc1nc(-c2cccs2)no1)NCc1ccc(F)cc1Cl	.	-1	-4.5*	0.025	6	1
SMILES	PTK2B oligo ant	Phagocytosis inh	Cav3 T inh	hDAT+cocaine	Measles CPE	Rev-RRE block
O=C(COC(=O)c1ccccc1)NCc1ccco1	0.69	0	-0.23	-1.9	26*	-11
COc1ccc(S(=O)(=O)Nc2ccc(F)cc2)cc1N(C)S(=O)(=O)c1ccc(Cl)cc1	-2.3	.	-5*	-0.071	4	15
O=C(OCCN1CCN(c2ncc(C(F)(F)F)cc2Cl)CC1)c1ccc(Cl)cc1	0.66	-1	-0.03	0.12	6	10
Cc1ccc(-n2c(C)cc(/C=N/NC(=O)c3ccc(CN4CCOCC4)cc3)c2C)cc1	-1.1	-2	-0.83	0.09	71*	-1
Cc1nn(C)cc1/C=C(/C#N)C(N)=O	.	-4	.	.	7	.
O=C(COc1ccc2c(c1)CCC2)NCc1ccc(Cl)cc1	.	-4	.	.	16	.
CC(C)n1nc(C(=O)Oc2cccc(Cl)c2Cl)c2ccccc2c1=O	.	-5	.	.	9	.
Cc1onc(-c2ccccc2Cl)c1C(=O)Nc1ccc(N2CCOCC2)cc1	0.85	.	-0.3	0.71	3	-1
COc1ccc(-n2c(Cc3cccn3C)nnc2SCC(=O)Nc2nc(C)cs2)cc1	.	0	.	.	2	.
COc1ccc(-c2nc(N3CCOCC3)nc3n[nH]c(N)c23)cc1	-0.41	6	0.87	-0.3	28*	.
CCOc1ccc(NCc2nnc(SCC(=O)Nc3nc(-c4ccccc4)cs3)n2-c2ccccc2)cc1	.	-12	.	.	20	.
COc1ccc(/C=N/OCC(=O)N2CC3(C)CC2CC(C)(C)C3)cc1 (configuration not stated)	-0.75	8	-0.82	3.7*	13	1
CCCn1nc2cc(C(=O)NCCc3cccs3)ccc2c1OCC	.	-1	0.14	0.063	20	2
CCOc1ccc(-n2c(Cc3ccccc3)nnc2SCc2c(C)noc2C)cc1	-0.48	.	-4.3*	0.05	7	-1
CCn1nc([N+](=O)[O-])c(C(C#N)c2nc3cc(C(F)(F)F)ccc3s2)c(Cl)c1=O (configuration not stated)	-3.3*	0	-5.2*	-0.65	22	0
O=C(Nc1cccc(Cl)c1)c1ccc2c(=O)n3c(nc2c1)CCCCC3	-1.8	-2	-5.7*	1.1	0	10
O=C(Cn1c(NCCO)nc2ccccc21)c1ccc(Cl)cc1	0.24	0	-0.75	-0.02	19	1
CC(C)N1CC(O)=C(c2nc3ccccc3c(=O)[nH]2)C1=N	0.8	-1	0.038	1.3*	4	2
CN1C[C@@H]2C(c3ccc(C(F)(F)F)cc3)C3(c4ccc(C#N)cc4)CC2(C3)[C@H]1c1ccccc1 (some centres not stated)	.	.	-1.2	0.89	.	.
CCOC(=O)C(=CNc1cc(C)nn1-c1ccccc1)C(=O)OCC	-2.4	-1	-0.63	2.2*	4	2
CCC(=O)Nc1ccc(C(=O)Nc2cccnc2)cc1	-0.22	1	-0.43	0.26	15	5
Cc1ccc(C)c(NS(=O)(=O)c2cc(C(=O)Nc3ccccc3-c3ccccc3)ccc2Cl)c1	-0.88	.	-3.7	0.47	2	20
O=[N+]([O-])c1cc(-c2nc3nc4ccccc4nc3n2CCc2ccccc2)cc([N+](=O)[O-])c1	.	.	.	.	4	.
N#CCSc1nnc(COc2cccc3ccccc23)n1-c1ccccc1	-0.85	-1	-4.6*	0.0052	0	4
